Assay results as given in the EternaBench riboswitch data.

Test system: MS2 coat protein
Assay: apparent Kd, MS2 coat protein; higher = weaker binding; RNA-MaP array; FMN 200 µM where present
Outline: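 Binding was read on Illumina sequencing-chip clusters where stalled E. coli RNA polymerase had transcribed each design. A titration of SNAP-549-labelled MS2 coat protein began at 0.7 or 1.5 nM and doubled to 3 µM, once without ligand and once with constant ligand, in 100 mM Tris-HCl pH 7.5, 80 mM KCl, 4 mM MgCl2, BSA, DTT, yeast tRNA and Tween-20. The apparent Kd is the median of filtered per-cluster binding-curve fits, based on green signal normalised to red-channel RNA signal and control-cluster median Fmax.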

[1] = designed as: OFF switch for flavin mononucleotide, no ligand
[2] = ligand present: flavin mononucleotide, designed as: OFF switch for flavin mononucleotide
[3] = designed as: ON switch for flavin mononucleotide, no ligand
[4] = ligand present: flavin mononucleotide, designed as: ON switch for flavin mononucleotide

| Sequence | apparent Kd [1] [nM] | apparent Kd [2] [nM] | apparent Kd [3] [nM] | apparent Kd [4] [nM] |
| --- | --- | --- | --- | --- |
| AUUCAGCGGAACUUGACAUCCCUACAUGAGGAUCACCCAUGUCAGGAUAUAUGCUCUCGAGCUGCAUAGAAGGGACAUAGUGGG | 48.2 | 67 | – | – |
| AUGCAACAUGAGGAUCACCCAUGUGAGGAUAUCGUAUAAUACUGUUGAAAUAUUUAGACGAGAAGGCACACCGU | 29.7 | 47.3 | – | – |
| CUGCUCCGUGUAGGAUAUCCCGGCAACCAAUCGGGAGAAGGACAUGAGGAUCACCCAUGUAUGUUAUUAUCACGUGAAGCGUCC | 23.1 | 30.1 | – | – |
| CGCAAGUAUACAUGAGGAUACAUGAGGAUCACCCAUGUUAUCAGAAGGUACUAUUAGAGAUAGAGUAAGGAUAUGAAAUUUGUG | – | – | 7.88 | 17.3 |
| AUAUAGAUGGUCAGGAUAUGCUAGUGGUAACAGUAGCAGAAGGGACAUGAGGAUCACCCAUGUGGGUCCUGCUC | 22.3 | 64 | – | – |
| AGUGUCAUCGAGAAGGCCUUAACAUGAGGAUCACCCAUGUUGUAAUAUGGGAGGAUAUCGAUGAUACAGCUACGUUUCGUAGCA | – | – | 10.1 | 5.71 |
| AGUCAUACAGGAUAUACAUGAGGAUCACCCAUGUUUAUCCUAAAAUAAAAAACCUCAUGUAGAAGGGUAUGACA | 19.4 | 13.5 | – | – |
| AUCGUGCAGCUUUGCUGUACGCGUACAUGAGGAUCACCCAUGUAGGAUAUGGUAGGCUUUGCUUACUAGAAGGAUAGUGUGAUC | 106 | 33.2 | – | – |
| UUGAUAAGGAGAGGAUAUGGACAUGAGGAUCACCCAUGUACAUGGGAAUAUUUACUGAAUUUUUACUAGAAGGCUUACAUAUUU | 15.8 | 12.4 | – | – |
| AAGUACCGGUGAGGAUAUUUUUAAUAGAACUUUAUGAUAUACAUGAGGAUCACCCAUGUUACUUUAAAGAAGGCAUCGGAUAAA | 18.3 | 14.6 | – | – |
| GUGAGGUCAGGAUAUGCAUGGCGGGACUUGCGUCGUGGCGUGCAGAAGGGACAUGAGGAUCACCCAUGUGGAGG | 225 | 302 | – | – |
| AAAAAACAUGAGGAUCACCCAUGUGAGGAUAUGACUUAAAUAAAGAAAGAAGAAAUAGUCAGAAGGCACAAAUA | 54.5 | 70.4 | – | – |
| AACGAGCUAGGAUAUGCACGGAAAAGCGUGGUCACUUAUGGACAUGAGGAUCACCCAUGUAGAAGGAGCGACGC | 22.5 | 18.9 | – | – |
| UUUGUACAUGAGGAUCACCCAUGUGAGGAUAUGCUUUAUUAUUAUUAUUAUUAUUAUUGCAGAAGGCACGUUGU | 69.7 | 98.2 | – | – |
| CUGAGGCUAGGAUAUACGUGAGGUUAGUUGCGAAGCGCUUGACAUGAGGAUCACCCAUGUAGAAGGAGCGGCUU | 22.6 | 28.9 | – | – |
| CUUCAGUCAGGAUAUGUUAAUCUCGCCACUCCGCGAGCCGGACAGAAGGGACAUGAGGAUCACCCAUGUUAAAC | 29.5 | 21.9 | – | – |
| AGCUGGUGACAGCAUCGAGCAAAACAUGAGGAUCACCCAUGUAGAAGGCUGUACGGUUACCGUACAGAGGAUAUACAAAGCUCG | 6.35 | 8.14 | – | – |
| AUACAUGAGGAUCACCCAUGUUACAUGGCCUUGAUAGAUUGUAGAAGGAUGUUAUUAUUUUUUUCAUAGGAUAUACUAUUUAGU | 120 | 105 | – | – |
| GCACUUAGAGAUGAACCGUUACUAACAUGAGGAUCACCCAUGUAGGAUAUGCUAAUAGUAUUGAAGCAGAAGGACACUAAGUGC | 5.25 | 6.51 | – | – |
| UAAGUUGAGGAGAAGGGAGCACAUGAGGAUCACCCAUGUGGUUCUUUGUGCUCAGGAUAUCCAUGGAGCUCCAACGCGUUCCCG | 63.1 | 10.3 | – | – |
| UUUCGGCUAGGAUAUCUGUGCUCGGACAUGAGGAUCACCCAUGUGCGUCAUCACGGAGCCGGAGAAGGAGCUCGUA | 15.8 | 20 | – | – |

| Sequence | apparent Kd [1] [nM] | apparent Kd [2] [nM] | apparent Kd [3] [nM] | apparent Kd [4] [nM] |
| --- | --- | --- | --- | --- |
| AGCUAGUCAGGAUAUACGUACAUGUCAUUAGACGUGAAGGGACAUGAGGAUCACCCAUGUAGAAGGGACUAGCA | 40 | 164 | – | – |
| GGUGCUAUGUAGAAGGCAGAUCUGAUUCAGAUCUGAGGAUAUACAUGAGGAUCACCCAUGUUAUGCACCAGCACGAGAGUGCAA | 7.12 | 12.8 | – | – |
| ACCUCACAUGAGGAUCACCCAUGUUAGGAUAUCUCGGCGCCCUGUAGGCAGUAGCGCCAGAGAAGGAACGUGCA | 24.3 | 25.2 | – | – |
| AAAAAAAAAACAUAGGAUAUCCGGGCCGGGACAUGAGGAUCACCCAUGUCAAAAAAAAUUGGCCCGGAGAAGGAUGAAAAAAAAAA | – | – | 15.5 | 14.9 |
| GAAGCGCUGGAGAAGGGUGAUCAAGUUAUAAACGUGUACAUGAGGAUCACCCAUGUCAGGGAAUCGCAGGAUAUCCAGCUGAAC | – | – | 315 | 42.9 |
| UCGGCGCGAGGAUAUGCGGCUGCUGCUUCGGGCCGUGGCGUACAUGAGGAUCACCCAUGUAGAAGGCGCGCCGC | 13.1 | 14.1 | – | – |
| GCGUCAGAAUUAAUUGUGACAGGCAGAAGGCCAUAUCUUAUGUCAGACAUGAGGAUCACCCAUGUGGAGGAUAUGCAGUUACAC | 11.5 | 19.1 | – | – |
| UUUUAACAUGAGGAUCACCCAUGUGAGGAUAUCGAAAUUUAUAUUAAUAUUAAUUUAACGAGAAGGCACAUUUU | 101 | 93.7 | – | – |
| UUACGUCCCGUUUACAUGAGGAUCACCCAUGUCGAAAGAGCGGAGGAUAUGCUACCUAGUUGGUAGCAGAAGGUUGCAACGUCG | – | – | 17.7 | 28.3 |
| GUACCUUAUGAGAAGGCGAUCAUAAAACGUGAUCGAGGAUAUCAUGUAAACAUGAGGAUCACCCAUGUAUGGGUAUUAUGGUAC | – | – | 61.7 | 18.4 |
| UUCAGCUUGACAGGAUAUACAUGUCAGCGAAAGCUGACUAUCUUAAUAACAUGAGGAUCACCCAUGUAGAAGGGUCGAGCUGAA | 16.4 | 25.6 | – | – |
| UGAUAGGACAGAGGAUAUACGGCUAGGAGAUACUAGCUACUAUUCCUCACAUGAGGAUCACCCAUGUAGAAGGCUGUCCUAUCU | 16.9 | 148 | – | – |
| GGAUAGGACAGAGGAUAUACGUGCUAGAGAUACUACCAAAAUUUCCUCACAUGAGGAUCACCCAUGUAGAAGGCUGUCCUAUCG | 180 | 143 | – | – |
| GUGGCGACGUAGAAGGGUGACAUGAGGAUCACCCAUGUGCCGAUAUUUCUCGAGAUAUGUCGGCCACAGGAUAUACGUGCCAUC | – | – | 40.1 | 56 |
| GGACGUCACAUUUACAUGAGGAUCACCCAUGUCGAAAGACAUGAGGAUAUGCUACCUAAUUGGUAGCAGAAGGCAUGGACGUCC | – | – | 408 | 228 |
| UGGUACUAGGGAGGAUAUGGGAAGAUACAUGAGGAUCACCCAUGUUUAAGAAUGCCGUGAGGCAACUAGAAGGCCCUAGUACCU | – | – | 505 | 18.8 |
| UAAUUUAACAAGAAGGCUAACAUGAGGAUCACCCAUGUUGUACAUGGAUAUAGAGGAUAUUGCUAAUAAUUAUUUAUCAUAAUU | 24.2 | 19.2 | – | – |
| GCACUGGAUGUAGGAUAUCAGGACGAUAAGUCCUGAGAAGGACAUGAGGAUCACCCAUGUGAUUACACCAGUGCAAAUAAUAUA | 5.78 | 7.06 | – | – |
| GAGUAGUUAAAAGGAUAUUGAUUAUUGUAGGAUCAAGAAGGUUUUAACAUGAGGAUCACCCAUGUAGGACUAUUCCUGUGAAAA | – | – | 15.6 | 12.7 |
| AAAAAAAAAAGUCAGGAUAUACAAAUUUUUACAUGAGGAUCACCCAUGUUAAGGAAAAAAAAAAAGUAGAAGGGACAAAAAAAAAA | – | – | 27.3 | 17.6 |
| UUCACGUAUAUAGGAUAUGCGGGCAAAUAACGCGCAGAAGGAUAUACAUGAGGAUCACCCAUGUAUUGAGACCUCAUACGCCGC | 7.47 | 9.38 | – | – |
